ChEMBL document CHEMBL4715736, “Identification of anticancer agents based on the thieno[2,3-b]pyridine and 1H-pyrazole molecular scaffolds” (2016)

tested on: M14; assay: Growth inhibition of human M14 cells assessed as cell growth at 10 uM incubated for 48 hrs by sulforhodamine B assay relative to control; assay type: functional; conditions: read-out: Activity
Method in brief: (§1)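 Submitted to the NCI Developmental Therapeutics Program for the NCI60 human tumour cell line panel. First screen at a single 10 µM concentration. Read-out is growth relative to untreated control cells set at 100%.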

SMILES	growth at 10 µM
O=S(=O)(c1ccc(Br)cc1)n1ccc(-c2ccc(OCCCF)cc2)n1	97.1%

tested on: NCI-H460; assay: Growth inhibition of human NCI-H460 cells assessed as cell growth at 10 uM incubated for 48 hrs by sulforhodamine B assay relative to control; assay type: functional; conditions: read-out: Activity; method in brief: as §1

SMILES	growth at 10 µM
O=S(=O)(c1ccc(Br)cc1)n1ccc(-c2ccc(OCCCF)cc2)n1	90.1%

tested on: SN12C; assay: Growth inhibition of human SN12C cells assessed as cell growth at 10 uM incubated for 48 hrs by sulforhodamine B assay relative to control; assay type: functional; conditions: read-out: Activity
Method in brief: (§2)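 Run by the NCI Developmental Therapeutics Program as part of its 60-line human tumour panel. Each compound tested at a single 10 µM dose. Growth expressed as % relative to untreated control cells (100%).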

SMILES	growth at 10 µM
O=S(=O)(c1ccc(Br)cc1)n1ccc(-c2ccc(OCCCF)cc2)n1	87%

tested on: HL-60(TB); assay: Growth inhibition of human HL-60(TB) cells assessed as cell growth at 10 uM incubated for 48 hrs by sulforhodamine B assay relative to control; assay type: functional; conditions: read-out: Activity
Method in brief: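 Screened by the NCI Developmental Therapeutics Program on its panel of 60 human tumour cell lines. Compounds were first tested at a single 10 µM dose, and compounds active there went to dose-response curves. Growth is expressed relative to untreated control (100%). GI50 (50% of maximal proliferation inhibition) and TGI (total growth inhibition) were derived from the dose-response data.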

SMILES	growth at 10 µM
O=S(=O)(c1ccc(Br)cc1)n1ccc(-c2ccc(OCCCF)cc2)n1	95.7%

tested on: KM12; assay: Growth inhibition of human KM12 cells assessed as cell growth at 10 uM incubated for 48 hrs by sulforhodamine B assay relative to control; assay type: functional; conditions: read-out: Activity; method in brief: as §1

SMILES	growth at 10 µM
O=S(=O)(c1ccc(Br)cc1)n1ccc(-c2ccc(OCCCF)cc2)n1	104%

tested on: MDA-MB-435; assay: Growth inhibition of human MDA-MB-435 cells assessed as cell growth at 10 uM incubated for 48 hrs by sulforhodamine B assay relative to control; assay type: functional; conditions: read-out: Activity; method in brief: as §1

SMILES	growth at 10 µM
O=S(=O)(c1ccc(Br)cc1)n1ccc(-c2ccc(OCCCF)cc2)n1	98.2%

tested on: CCRF-CEM; assay: Growth inhibition of human CCRF-CEM cells assessed as cell growth at 10 uM incubated for 48 hrs by sulforhodamine B assay relative to control; assay type: functional; conditions: read-out: Activity
Method in brief: (§3)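 NCI Developmental Therapeutics Program NCI60 panel. Compounds that were active in the 10 µM one-dose screen went on to dose–response testing. Growth at each concentration is expressed relative to untreated control (100%). GI50 (concentration giving 50% of maximal inhibition of proliferation) and TGI (concentration giving total growth inhibition) were derived from the curves.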

SMILES	growth at 10 µM
O=S(=O)(c1ccc(Br)cc1)n1ccc(-c2ccc(OCCCF)cc2)n1	92.3%

tested on: SNB-75; assay: Growth inhibition of human SNB-75 cells assessed as cell growth at 10 uM incubated for 48 hrs by sulforhodamine B assay relative to control; assay type: functional; conditions: read-out: Activity; method in brief: as §2

SMILES	growth at 10 µM
O=S(=O)(c1ccc(Br)cc1)n1ccc(-c2ccc(OCCCF)cc2)n1	84.5%

tested on: RXF 393; assay: Growth inhibition of human RXF 393 cells assessed as cell growth at 10 uM incubated for 48 hrs by sulforhodamine B assay relative to control; assay type: functional; conditions: read-out: Activity; method in brief: as §2

SMILES	growth at 10 µM
O=S(=O)(c1ccc(Br)cc1)n1ccc(-c2ccc(OCCCF)cc2)n1	92.7%

tested on: IGROV-1; assay: Growth inhibition of human IGROV-1 cells assessed as cell growth at 10 uM incubated for 48 hrs by sulforhodamine B assay relative to control; assay type: functional; conditions: read-out: Activity; method in brief: as §1

SMILES	growth at 10 µM
O=S(=O)(c1ccc(Br)cc1)n1ccc(-c2ccc(OCCCF)cc2)n1	89%

tested on: SF-539; assay: Growth inhibition of human SF-539 cells assessed as cell growth at 10 uM incubated for 48 hrs by sulforhodamine B assay relative to control; assay type: functional; conditions: read-out: Activity; method in brief: as §2

SMILES	growth at 10 µM
O=S(=O)(c1ccc(Br)cc1)n1ccc(-c2ccc(OCCCF)cc2)n1	90.2%

tested on: SK-MEL-5; assay: Growth inhibition of human SK-MEL-5 cells assessed as cell growth at 10 uM incubated for 48 hrs by sulforhodamine B assay relative to control; assay type: functional; conditions: read-out: Activity; method in brief: as §2

SMILES	growth at 10 µM
O=S(=O)(c1ccc(Br)cc1)n1ccc(-c2ccc(OCCCF)cc2)n1	75.4%

tested on: MDA-MB-468; assay: Growth inhibition of human MDA-MB-468 cells assessed as cell growth at 10 uM incubated for 48 hrs by sulforhodamine B assay relative to control; assay type: functional; conditions: read-out: Activity; method in brief: as §1

SMILES	growth at 10 µM
O=S(=O)(c1ccc(Br)cc1)n1ccc(-c2ccc(OCCCF)cc2)n1	39.8%

tested on: A549; assay: Growth inhibition of human A549/ATCC cells assessed as cell growth at 10 uM incubated for 48 hrs by sulforhodamine B assay relative to control; assay type: functional; conditions: read-out: Activity; method in brief: as §3

SMILES	growth at 10 µM
O=S(=O)(c1ccc(Br)cc1)n1ccc(-c2ccc(OCCCF)cc2)n1	75.7%

tested on: NCI-H226; assay: Growth inhibition of human NCI-H226 cells assessed as cell growth at 10 uM incubated for 48 hrs by sulforhodamine B assay relative to control; assay type: functional; conditions: read-out: Activity; method in brief: as §1

SMILES	growth at 10 µM
O=S(=O)(c1ccc(Br)cc1)n1ccc(-c2ccc(OCCCF)cc2)n1	80.6%

tested on: NCI/ADR-RES; assay: Growth inhibition of human NCI/ADR-RES cells assessed as cell growth at 10 uM incubated for 48 hrs by sulforhodamine B assay relative to control; assay type: functional; conditions: read-out: Activity; method in brief: as §1

SMILES	growth at 10 µM
O=S(=O)(c1ccc(Br)cc1)n1ccc(-c2ccc(OCCCF)cc2)n1	78.9%

tested on: NCI-H322M; assay: Growth inhibition of human NCI-H322M cells assessed as cell growth at 10 uM incubated for 48 hrs by sulforhodamine B assay relative to control; assay type: functional; conditions: read-out: Activity; method in brief: as §1

SMILES	growth at 10 µM
O=S(=O)(c1ccc(Br)cc1)n1ccc(-c2ccc(OCCCF)cc2)n1	104%

tested on: SK-MEL-28; assay: Growth inhibition of human SK-MEL-28 cells assessed as cell growth at 10 uM incubated for 48 hrs by sulforhodamine B assay relative to control; assay type: functional; conditions: read-out: Activity; method in brief: as §2

SMILES	growth at 10 µM
O=S(=O)(c1ccc(Br)cc1)n1ccc(-c2ccc(OCCCF)cc2)n1	93.4%

tested on: OVCAR-5; assay: Growth inhibition of human OVCAR-5 cells assessed as cell growth at 10 uM incubated for 48 hrs by sulforhodamine B assay relative to control; assay type: functional; conditions: read-out: Activity; method in brief: as §2

SMILES	growth at 10 µM
O=S(=O)(c1ccc(Br)cc1)n1ccc(-c2ccc(OCCCF)cc2)n1	103%

tested on: Hs-578T; assay: Growth inhibition of human Hs-578T cells assessed as cell growth at 10 uM incubated for 48 hrs by sulforhodamine B assay relative to control; assay type: functional; conditions: read-out: Activity; method in brief: as §1

SMILES	growth at 10 µM
O=S(=O)(c1ccc(Br)cc1)n1ccc(-c2ccc(OCCCF)cc2)n1	115%

tested on: Malme-3M; assay: Growth inhibition of human Malme-3M cells assessed as cell growth at 10 uM incubated for 48 hrs by sulforhodamine B assay relative to control; assay type: functional; conditions: read-out: Activity; method in brief: as §1

SMILES	growth at 10 µM
O=S(=O)(c1ccc(Br)cc1)n1ccc(-c2ccc(OCCCF)cc2)n1	89%

tested on: HOP-92; assay: Growth inhibition of human HOP-92 cells assessed as cell growth at 10 uM incubated for 48 hrs by sulforhodamine B assay relative to control; assay type: functional; conditions: read-out: Activity; method in brief: as §1

SMILES	growth at 10 µM
O=S(=O)(c1ccc(Br)cc1)n1ccc(-c2ccc(OCCCF)cc2)n1	74.1%

tested on: MOLT-4; assay: Growth inhibition of human MOLT-4 cells assessed as cell growth at 10 uM incubated for 48 hrs by sulforhodamine B assay relative to control; assay type: functional; conditions: read-out: Activity; method in brief: as §1

SMILES	growth at 10 µM
O=S(=O)(c1ccc(Br)cc1)n1ccc(-c2ccc(OCCCF)cc2)n1	75.8%

tested on: U-251; assay: Growth inhibition of human U-251 cells assessed as cell growth at 10 uM incubated for 48 hrs by sulforhodamine B assay relative to control; assay type: functional; conditions: read-out: Activity; method in brief: as §2

SMILES	growth at 10 µM
O=S(=O)(c1ccc(Br)cc1)n1ccc(-c2ccc(OCCCF)cc2)n1	90.7%

tested on: HCT-15; assay: Growth inhibition of human HCT-15 cells assessed as cell growth at 10 uM incubated for 48 hrs by sulforhodamine B assay relative to control; assay type: functional; conditions: read-out: Activity; method in brief: as §1

SMILES	growth at 10 µM
O=S(=O)(c1ccc(Br)cc1)n1ccc(-c2ccc(OCCCF)cc2)n1	86.4%

tested on: UACC-62; assay: Growth inhibition of human UACC-62 cells assessed as cell growth at 10 uM incubated for 48 hrs by sulforhodamine B assay relative to control; assay type: functional; conditions: read-out: Activity; method in brief: as §2

SMILES	growth at 10 µM
O=S(=O)(c1ccc(Br)cc1)n1ccc(-c2ccc(OCCCF)cc2)n1	59.9%

tested on: A498; assay: Growth inhibition of human A498 cells assessed as cell growth at 10 uM incubated for 48 hrs by sulforhodamine B assay relative to control; assay type: functional; conditions: read-out: Activity; method in brief: as §3

SMILES	growth at 10 µM
O=S(=O)(c1ccc(Br)cc1)n1ccc(-c2ccc(OCCCF)cc2)n1	91.1%

tested on: HOP-62; assay: Growth inhibition of human HOP-62 cells assessed as cell growth at 10 uM incubated for 48 hrs by sulforhodamine B assay relative to control; assay type: functional; conditions: read-out: Activity; method in brief: as §1

SMILES	growth at 10 µM
O=S(=O)(c1ccc(Br)cc1)n1ccc(-c2ccc(OCCCF)cc2)n1	118%

tested on: HCT-116; assay: Growth inhibition of human HCT-116 cells assessed as cell growth at 10 uM incubated for 48 hrs by sulforhodamine B assay relative to control; assay type: functional; conditions: read-out: Activity; method in brief: as §1

SMILES	growth at 10 µM
O=S(=O)(c1ccc(Br)cc1)n1ccc(-c2ccc(OCCCF)cc2)n1	78.7%

tested on: PC-3; assay: Growth inhibition of human PC-3 cells assessed as cell growth at 10 uM incubated for 48 hrs by sulforhodamine B assay relative to control; assay type: functional; conditions: read-out: Activity; method in brief: as §2

SMILES	growth at 10 µM
O=S(=O)(c1ccc(Br)cc1)n1ccc(-c2ccc(OCCCF)cc2)n1	79.5%

tested on: UACC-257; assay: Growth inhibition of human UACC-257 cells assessed as cell growth at 10 uM incubated for 48 hrs by sulforhodamine B assay relative to control; assay type: functional; conditions: read-out: Activity; method in brief: as §2

SMILES	growth at 10 µM
O=S(=O)(c1ccc(Br)cc1)n1ccc(-c2ccc(OCCCF)cc2)n1	77.9%

tested on: UO-31; assay: Growth inhibition of human UO-31 cells assessed as cell growth at 10 uM incubated for 48 hrs by sulforhodamine B assay relative to control; assay type: functional; conditions: read-out: Activity; method in brief: as §2

SMILES	growth at 10 µM
O=S(=O)(c1ccc(Br)cc1)n1ccc(-c2ccc(OCCCF)cc2)n1	69.1%
